Test results from ChEMBL document CHEMBL3739331, “Synthesis and Bioactivities of Kanamycin B-Derived Cationic Amphiphiles” (J Med Chem, 2015).
In brackets after ≈: the same amount, converted by molar mass. Activity calls are given as the source filed them. No cut-off for these calls is given here.

Tests used:
Listeria monocytogenes [1] = assay: Resistance index, ratio of MIC for Listeria monocytogenes ATCC 19115 after 6-passage to MIC for Listeria monocytogenes ATCC 19115 by microdilution method; format: functional
Procedure, shortened: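 Cells grown at subinhibitory concentration (1/2 MIC) seed each next round. The index compares the MIC at a later passage with the starting MIC.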

Candida albicans [2] = assay: Antifungal activity against azole-resistant Candida albicans ATCC 64124 assessed as cell membrane permeabilization at 62.5 ug/ml after 1 hr by propidium iodide-staining based fluorescence microscopic analysis (reference value: <2%); format: functional
[3] = Hemolytic activity against mouse RBC at 100 to 500 ug/ml after 60 mins; format: ADME, cell-based; conditions: erythrocyte, 1 h
A549 = assay: Cytotoxicity against human A549 cells after 24 hrs by resazurin assay; format: cell-based; conditions: human, a549, 24 h
[4] = Cytotoxicity against human BEAS2B cells after 24 hrs by resazurin assay; format: cell-based, BEAS-2B; conditions: human, beas-2b
Klebsiella pneumoniae = assay: Antibacterial activity against Klebsiella pneumoniae ATCC 27736 by microdilution method; format: functional
Procedure, shortened: (§1)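 Broth microdilution MIC against the named bacterial strain, reported in μg/mL; each determination run at least in duplicate.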

Bacillus subtilis = assay: Antibacterial activity against Bacillus subtilis 168 by microdilution method; format: functional; conditions: subsp. subtilis str. 168; procedure, shortened: as §1
Listeria monocytogenes [5] = assay: Antibacterial activity against Listeria monocytogenes ATCC 19115 by microdilution method; format: functional; procedure, shortened: as §1
Staphylococcus aureus [6] = assay: Antibacterial activity against methicillin-resistant Staphylococcus aureus by microdilution method; format: functional
Procedure, shortened: (§2)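 Broth microdilution MIC, in μg/mL, against a panel of Gram-positive and Gram-negative strains. Run at least in duplicate.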

[7] = test system: Mycolicibacterium smegmatis; assay: Antibacterial activity against Mycobacterium smegmatis MC2 155 by microdilution method; format: functional; conditions: str. MC2 155; procedure, shortened: as §2
Staphylococcus aureus [8] = assay: Antibacterial activity against Staphylococcus aureus ATCC 29213 by microdilution method; format: functional; procedure, shortened: as §1
Staphylococcus aureus [9] = assay: Antibacterial activity against Staphylococcus aureus NRS382 (USA 100) by microdilution method; format: functional; procedure, shortened: as §1
Staphylococcus aureus [10] = assay: Antibacterial activity against Staphylococcus aureus NRS383 (USA 200) by microdilution method; format: functional; procedure, shortened: as §1
Staphylococcus aureus [11] = assay: Antibacterial activity against Staphylococcus aureus NRS385 (USA 300) by microdilution method; format: functional; procedure, shortened: as §2
Staphylococcus aureus [12] = assay: Antibacterial activity against Staphylococcus aureus NRS22 (USA 600) by microdilution method; format: functional; procedure, shortened: as §1
[13] = test system: Staphylococcus epidermidis; assay: Antibacterial activity against Staphylococcus epidermidis ATCC 12228 by microdilution method; format: functional; procedure, shortened: as §1
Enterococcus = assay: Antibacterial activity against vancomycin-resistant Enterococcus by microdilution method; format: functional; procedure, shortened: as §2
Acinetobacter baumannii = assay: Antibacterial activity against Acinetobacter baumannii ATCC 19606 by microdilution method; format: functional; procedure, shortened: as §1
Enterobacter cloacae = assay: Antibacterial activity against Enterobacter cloacae ATCC 13047 by microdilution method; format: functional; procedure, shortened: as §1
Escherichia coli = assay: Antibacterial activity against Escherichia coli MC1061 by microdilution method; format: functional; procedure, shortened: as §2
Pseudomonas aeruginosa = assay: Antibacterial activity against Pseudomonas aeruginosa ATCC 27853 by microdilution method; format: functional; procedure, shortened: as §1
Salmonella enterica = assay: Antibacterial activity against Salmonella enterica ATCC 14028 by microdilution method; format: functional; procedure, shortened: as §1
[14] = Activity of AAC(3)-4 (unknown origin) assessed as compound conversion to monoacetylated product incubated for 20 hrs by TLC analysis
[15] = test system: Mycobacterium tuberculosis; assay: Activity of Mycobacterium tuberculosis AAC(2')-1c assessed as compound conversion to monoacetylated product incubated for 20 hrs by TLC analysis
Serratia marcescens = assay: Activity of Serratia marcescens AAC(6')-2d assessed as compound conversion to monoacetylated product incubated for 20 hrs by TLC analysis
[16] = Activity of Mycobacterium tuberculosis AAC(2')-1c/AAC(3)-4 (unknown origin) assessed as compound conversion to 3'-acetylated product incubated for 20 hrs by TLC analysis
[17] = Activity of Mycobacterium tuberculosis AAC(2')-1c/Serratia marcescens AAC(6')-2d assessed as compound conversion to 6'-monoacetylated product incubated for 20 hrs by TLC analysis
[18] = Activity of AAC(3)-4 (unknown origin)/Serratia marcescens AAC(6')-2d assessed as compound conversion to 3'-acetylated product incubated for 20 hrs by TLC analysis
[19] = Activity of Mycobacterium tuberculosis […]/AAC(3)-4 (unknown origin)/Serratia marcescens AAC(6')-2d (unknown origin) assessed as compound conversion to diacetylated adduct incubated for 20 hrs by TLC analysis
Candida albicans [20] = assay: Antifungal activity against azole-resistant Candida albicans ATCC 10231 after 48 hrs by microbroth dilution method; format: functional; conditions: ATCC 10231, 48 h
Procedure, shortened: (§3)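 Yeast MIC by broth microdilution, run in duplicate. The aminoglycoside compounds are read as MIC-0 (complete inhibition). Azoles are read as MIC-2 (50% inhibition).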

Candida albicans [21] = assay: Antifungal activity against azole-resistant Candida albicans ATCC 64124 after 48 hrs by microbroth dilution method; format: functional; conditions: ATCC 64124, 48 h; procedure, shortened: as §3
Candida albicans [22] = assay: Antifungal activity against azole-susceptible Candida albicans ATCC MYA-2876 after 48 hrs by microbroth dilution method; format: functional; conditions: ATCC MYA-2876, 48 h; procedure, shortened: as §3
Candida albicans [23] = assay: Antifungal activity against azole-resistant Candida albicans ATCC 90819 after 48 hrs by microbroth dilution method; format: functional; conditions: ATCC 90819, 48 h; procedure, shortened: as §3
Candida albicans [24] = assay: Antifungal activity against azole-susceptible Candida albicans ATCC MYA-2310 after 48 hrs by microbroth dilution method; format: functional; conditions: ATCC MYA-2310, 48 h; procedure, shortened: as §3
Candida albicans [25] = assay: Antifungal activity against azole-resistant Candida albicans MYA-1237 after 48 hrs by microbroth dilution method; format: functional; conditions: MYA-1237, 48 h; procedure, shortened: as §3
Candida albicans [26] = assay: Antifungal activity against azole-resistant Candida albicans MYA-1003 after 48 hrs by microbroth dilution method; format: functional; conditions: MYA-1003, 48 h; procedure, shortened: as §3
Aspergillus nidulans = assay: Antifungal activity against Aspergillus nidulans ATCC 38163 after 48 hrs by microbroth dilution method; format: functional; conditions: ATCC 38163, 48 h
Procedure, shortened: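 Filamentous fungus MIC by broth microdilution, run in duplicate. All compounds are read as MIC-0 (complete inhibition).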

Candida albicans [27] = assay: (§4) Antifungal activity against azole-resistant Candida albicans ATCC 10231 after 48 hrs in presence of (2R,3S,4R,5R,6R)-5-amino-2-(aminomethyl)-6-((1R,2S,3S,4R,6S)-4,6-diamino-3-((2S,3R,4S,5S,6S)-4-amino-6-(dodecylthiomethyl)-3,5-dihydroxytetrahydro-2H-pyran-2-yloxy)-2-hydroxycyclohexyloxy)tetrahydro-2H-pyran-3,4-diol by checkerboard microdilution assay; format: functional; conditions: ATCC 10231, 48 h
Procedure, shortened: (§5)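 Checkerboard combinations of the aminoglycoside amphiphile with posaconazole against yeast strains, run in duplicate. Each agent's MIC is taken alone and in combination. The fractional inhibitory concentration index (FICI) is calculated to classify the interaction.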

Candida albicans [28] = assay: as §4, with “64124” for “10231”; format: functional; conditions: ATCC 64124, 48 h; procedure, shortened: as §5
Candida albicans [29] = assay: as §4, with “azole-susceptible” for “azole-resistant”, “MYA-2876” for “10231”; format: functional; conditions: ATCC MYA-2876, 48 h; procedure, shortened: as §5
Candida albicans [30] = assay: as §4, with “90819” for “10231”; format: functional; conditions: ATCC 90819, 48 h; procedure, shortened: as §5
Candida albicans [31] = assay: as §4, with “azole-susceptible” for “azole-resistant”, “MYA-2310” for “10231”; format: functional; conditions: ATCC MYA-2310, 48 h; procedure, shortened: as §5
Candida albicans [32] = assay: as §4, with “MYA-1237” for “ATCC 10231”; format: functional; conditions: MYA-1237, 48 h; procedure, shortened: as §5
Candida albicans [33] = assay: as §4, with “MYA-1003” for “ATCC 10231”; format: functional; conditions: MYA-1003, 48 h; procedure, shortened: as §5
Candida albicans [34] = assay: as §4, with “10231 assessed as fractional inhibition” for “10231”; format: functional; conditions: ATCC 10231, 48 h; procedure, shortened: as §5
Candida albicans [35] = assay: as §4, with “64124 assessed as fractional inhibition” for “10231”; format: functional; conditions: ATCC 64124, 48 h; procedure, shortened: as §5
Candida albicans [36] = assay: as §4, with “azole-susceptible” for “azole-resistant”, “MYA-2876 assessed as fractional inhibition” for “10231”; format: functional; conditions: ATCC MYA-2876, 48 h; procedure, shortened: as §5
Candida albicans [37] = assay: as §4, with “90819 assessed as fractional inhibition” for “10231”; format: functional; conditions: ATCC 90819, 48 h; procedure, shortened: as §5
Candida albicans [38] = assay: as §4, with “azole-susceptible” for “azole-resistant”, “MYA-2310 assessed as fractional inhibition” for “10231”; format: functional; conditions: ATCC MYA-2310, 48 h; procedure, shortened: as §5
Candida albicans [39] = assay: as §4, with “MYA-1237 assessed as fractional inhibition” for “ATCC 10231”; format: functional; conditions: MYA-1237, 48 h; procedure, shortened: as §5
Candida albicans [40] = assay: as §4, with “MYA-1003 assessed as fractional inhibition” for “ATCC 10231”; format: functional; conditions: MYA-1003, 48 h; procedure, shortened: as §5

For `NC[C@H]1O[C@H](O[C@H]2[C@H](O)[C@@H](O[C@H]3O[C@H](CO)[C@@H](O)[C@H](N)[C@H]3O)[C@H](N)C[C@@H]2N)[C@H](N)[C@@H](O)[C@@H]1O` [BEKANAMYCIN], the Ratio (Listeria monocytogenes [1]) was 4, the Activity (Candida albicans [2]) was 5% and the Activity [3] was “Non-toxic”. For the same compound, the Activity (A549) was “Non-toxic”, the Activity [4] was “Non-toxic” and the MIC (Klebsiella pneumoniae) was 4 µg/mL (≈ 8.27 µM). For the same compound, the MIC (Bacillus subtilis) was 4 µg/mL (≈ 8.27 µM), the MIC (Listeria monocytogenes [5]) was ≤ 0.25 µg/mL and the MIC (Staphylococcus aureus [6]) was > 128 µg/mL. The MIC [7] was ≤ 0.25 µg/mL, the MIC (Staphylococcus aureus [8]) was ≤ 0.25 µg/mL and the MIC (Staphylococcus aureus [9]) was > 128 µg/mL. The MIC (Staphylococcus aureus [10]) was 128 µg/mL (≈ 265 µM), the MIC (Staphylococcus aureus [11]) was 32 µg/mL (≈ 66.2 µM) and the MIC (Staphylococcus aureus [12]) was 32 µg/mL (≈ 66.2 µM). For the same compound, the MIC [13] was 0.5 µg/mL (≈ 1.03 µM), the MIC (Enterococcus) was > 128 µg/mL and the MIC (Acinetobacter baumannii) was 4 µg/mL (≈ 8.27 µM). The MIC (Enterobacter cloacae) was 0.5 µg/mL (≈ 1.03 µM), the MIC (Escherichia coli) was 2 µg/mL (≈ 4.14 µM) and the MIC (Pseudomonas aeruginosa) was 16 µg/mL (≈ 33.1 µM). The MIC (Salmonella enterica) was 2 µg/mL (≈ 4.14 µM), the Activity [14] was “Active” and the Activity [15] was “Active”. For the same compound, the Activity (Serratia marcescens) was “Active”, the Activity [16] was “inactive” and the Activity [17] was “inactive”. For the same compound, the Activity [18] was “inactive”, the Activity [19] was “Active” and the MIC (Candida albicans [20]) was > 125 µg/mL. For the same compound, the MIC (Candida albicans [21]) was > 125 µg/mL, the MIC (Candida albicans [22]) was > 125 µg/mL and the MIC (Candida albicans [23]) was > 125 µg/mL. The MIC (Candida albicans [24]) was > 125 µg/mL, the MIC (Candida albicans [25]) was > 125 µg/mL and the MIC (Candida albicans [26]) was > 125 µg/mL. The MIC (Aspergillus nidulans) was > 125 µg/mL.
In the case of `CC[C@@H]([C@H](C)O)n1ncn(-c2ccc(N3CCN(c4ccc(OC[C@@H]5CO[C@@](Cn6cncn6)(c6ccc(F)cc6F)C5)cc4)CC3)cc2)c1=O` [POSACONAZOLE], the MIC (Candida albicans [27]) is reported as 0.06 µg/mL, the MIC (Candida albicans [28]) is reported as 0.78 µg/mL and the MIC (Candida albicans [29]) is reported as 0.78 µg/mL. The MIC (Candida albicans [30]) was 0.78 µg/mL, the MIC (Candida albicans [31]) was 0.39 µg/mL and the MIC (Candida albicans [32]) was 0.78 µg/mL. For the same compound, the MIC (Candida albicans [33]) was 0.78 µg/mL, the MIC (Candida albicans [34]) was 0.06 µg/mL and the MIC (Candida albicans [35]) was 1.56 µg/mL. The MIC (Candida albicans [36]) was 1.56 µg/mL, the MIC (Candida albicans [37]) was 0.78 µg/mL and the MIC (Candida albicans [38]) was 1.56 µg/mL. The MIC (Candida albicans [39]) was 0.78 µg/mL, the MIC (Candida albicans [40]) was 1.56 µg/mL and the MIC50 (Candida albicans [20]) was 0.5 µg/mL (≈ 0.713 µM). For the same compound, the MIC50 (Candida albicans [21]) was > 62.5 µg/mL, the MIC50 (Candida albicans [22]) was 7.8 µg/mL (≈ 11.1 µM) and the MIC50 (Candida albicans [23]) was 31.2 µg/mL (≈ 44.5 µM). For the same compound, the MIC50 (Candida albicans [25]) was 15.6 µg/mL (≈ 22.3 µM), the MIC50 (Candida albicans [26]) was 15.6 µg/mL (≈ 22.3 µM) and the MIC (Aspergillus nidulans) was ≤ 1.95 µg/mL.
